Assay results as given in ChEMBL document CHEMBL3421533, “The Discovery of Orally Bioavailable Tyrosine Threonine Kinase (TTK) Inhibitors: 3-(4-(heterocyclyl)phenyl)-1H-indazole-5-carboxamides as Anticancer Agents” (J Med Chem, 2015).

Key:
[1] = target: T1, Dual specificity protein kinase TTK (Homo sapiens, UniProt P33981); test: Inhibition of amino terminal GST-fused full length human TTK using His6-SUMO-TTK-N as substrate preincubated for 15 mins prior to ATP addition by indirect ELISA detection system
T1 sequence (P33981 whole entry): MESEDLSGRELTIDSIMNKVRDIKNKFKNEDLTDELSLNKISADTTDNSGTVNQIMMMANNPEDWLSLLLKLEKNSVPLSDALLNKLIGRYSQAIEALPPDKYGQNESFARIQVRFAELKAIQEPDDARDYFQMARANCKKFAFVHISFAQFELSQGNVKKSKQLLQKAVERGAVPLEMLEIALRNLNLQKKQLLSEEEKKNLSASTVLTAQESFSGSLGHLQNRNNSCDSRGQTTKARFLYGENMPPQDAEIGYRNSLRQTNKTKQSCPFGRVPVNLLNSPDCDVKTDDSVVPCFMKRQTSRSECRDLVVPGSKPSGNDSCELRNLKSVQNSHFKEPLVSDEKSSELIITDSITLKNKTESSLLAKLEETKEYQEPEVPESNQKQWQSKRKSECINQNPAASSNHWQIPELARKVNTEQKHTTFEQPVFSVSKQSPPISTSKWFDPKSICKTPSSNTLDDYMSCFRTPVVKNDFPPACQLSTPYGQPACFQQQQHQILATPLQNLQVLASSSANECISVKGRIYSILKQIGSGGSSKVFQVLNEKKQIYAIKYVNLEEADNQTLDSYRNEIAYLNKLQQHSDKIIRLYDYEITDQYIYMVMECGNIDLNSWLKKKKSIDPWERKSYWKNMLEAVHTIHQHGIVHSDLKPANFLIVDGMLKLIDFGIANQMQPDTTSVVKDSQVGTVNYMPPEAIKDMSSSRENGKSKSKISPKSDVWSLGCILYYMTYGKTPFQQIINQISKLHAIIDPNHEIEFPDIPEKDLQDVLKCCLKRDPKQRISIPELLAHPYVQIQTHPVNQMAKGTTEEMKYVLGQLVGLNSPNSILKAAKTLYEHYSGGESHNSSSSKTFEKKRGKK

[2] = target: Aurora kinase B/Inner centromere protein (Homo sapiens, UniProt Q96GD4); test: Inhibition of AURKB/INCENP (unknown origin) preincubated for 15 mins prior to ATP addition by FRET-based homogenous assay; type: protein-complex assay
Method in brief: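 The enzyme was AURKB/INCENP in a FRET-based homogeneous assay run to kit specifications, with ATP at 128 μM. […] Each IC50 came from a single determination, reported with its standard fitting error.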

[3] = Cytotoxicity against human HCT116 cells after 5 days by sulforhodamine B assay; type: functional, HCT-116
Method in brief: (§1)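 Cancer lines were seeded at 800–6000 cells per well according to growth rate, 24 h before compound overlay. After culture, cells were fixed in situ and stained with sulforhodamine B. GI50 values were derived by curve fitting.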

[4] = Cytotoxicity against human OVCAR3 cells after 5 days by sulforhodamine B assay; type: functional, OVCAR-3
MDA-MB-468 = test: Cytotoxicity against human MDA-MB-468 cells after 5 days by sulforhodamine B assay; type: functional; method in brief: as §1
[5] = Half life in rat liver microsomes at 1 uM by LC-MS analysis; type: ADME; settings: liver microsomes
[6] = Half life in mouse liver microsomes at 1 uM by LC-MS analysis; type: ADME; settings: liver microsomes
Homo sapiens = species on record: Homo sapiens; test: Selectivity ratio of IC50 for AURKB/INCENP (unknown origin) to IC50 for amino terminal GST-fused full length human TTK
Cytochrome P450 3A4 = Cytochrome P450 3A4 (Homo sapiens, UniProt P08684); test: Inhibition of human CYP3A4 using BFC as substrate preincubated for 10 mins followed by enzyme/substrate addition measured after 30 mins by fluorescence assay; type: ADME
[7] = AUCinfinity in athymic CD1 nude mouse at 10 mg/kg, po by LC-MS/MS analysis; type: ADME, organism-based, Plasma; parameters: time infinity, dose 10 mg/kg, route oral; settings: athymic CD1 nude, plasma
[8] = Cmax in athymic CD1 nude mouse at 10 mg/kg, po by LC-MS/MS analysis; type: ADME, organism-based; parameters: dose 10 mg/kg, route oral; settings: athymic CD1 nude, in vivo
[9] = Homo sapiens, MDA-MB-468, 120 h

Chain of Cytochrome P450 3A4 (P08684 whole entry): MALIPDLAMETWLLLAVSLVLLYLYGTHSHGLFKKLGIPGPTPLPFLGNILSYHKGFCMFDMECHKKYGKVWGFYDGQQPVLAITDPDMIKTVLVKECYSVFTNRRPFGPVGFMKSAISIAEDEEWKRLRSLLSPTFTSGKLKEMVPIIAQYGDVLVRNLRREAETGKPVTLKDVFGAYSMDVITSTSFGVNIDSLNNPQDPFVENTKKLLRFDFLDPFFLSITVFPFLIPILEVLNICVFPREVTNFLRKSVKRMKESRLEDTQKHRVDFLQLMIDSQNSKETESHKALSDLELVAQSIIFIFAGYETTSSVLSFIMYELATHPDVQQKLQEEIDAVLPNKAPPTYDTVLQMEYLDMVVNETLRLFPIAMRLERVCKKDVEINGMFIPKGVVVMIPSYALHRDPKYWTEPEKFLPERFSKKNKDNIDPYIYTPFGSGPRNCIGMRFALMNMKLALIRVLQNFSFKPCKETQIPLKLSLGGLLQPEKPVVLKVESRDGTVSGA
Chain of Aurora kinase B/Inner centromere protein (Q96GD4 whole entry): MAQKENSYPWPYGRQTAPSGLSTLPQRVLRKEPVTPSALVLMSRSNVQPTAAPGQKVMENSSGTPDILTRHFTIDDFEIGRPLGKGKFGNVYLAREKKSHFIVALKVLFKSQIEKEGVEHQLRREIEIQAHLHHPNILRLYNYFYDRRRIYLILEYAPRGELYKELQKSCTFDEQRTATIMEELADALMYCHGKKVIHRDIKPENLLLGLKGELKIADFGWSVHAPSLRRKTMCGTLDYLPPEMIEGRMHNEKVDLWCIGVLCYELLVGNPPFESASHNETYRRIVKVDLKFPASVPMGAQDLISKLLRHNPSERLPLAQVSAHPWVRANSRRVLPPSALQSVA
Chain of Aurora kinase B/Inner centromere protein (Q9NQS7 whole entry, further chain): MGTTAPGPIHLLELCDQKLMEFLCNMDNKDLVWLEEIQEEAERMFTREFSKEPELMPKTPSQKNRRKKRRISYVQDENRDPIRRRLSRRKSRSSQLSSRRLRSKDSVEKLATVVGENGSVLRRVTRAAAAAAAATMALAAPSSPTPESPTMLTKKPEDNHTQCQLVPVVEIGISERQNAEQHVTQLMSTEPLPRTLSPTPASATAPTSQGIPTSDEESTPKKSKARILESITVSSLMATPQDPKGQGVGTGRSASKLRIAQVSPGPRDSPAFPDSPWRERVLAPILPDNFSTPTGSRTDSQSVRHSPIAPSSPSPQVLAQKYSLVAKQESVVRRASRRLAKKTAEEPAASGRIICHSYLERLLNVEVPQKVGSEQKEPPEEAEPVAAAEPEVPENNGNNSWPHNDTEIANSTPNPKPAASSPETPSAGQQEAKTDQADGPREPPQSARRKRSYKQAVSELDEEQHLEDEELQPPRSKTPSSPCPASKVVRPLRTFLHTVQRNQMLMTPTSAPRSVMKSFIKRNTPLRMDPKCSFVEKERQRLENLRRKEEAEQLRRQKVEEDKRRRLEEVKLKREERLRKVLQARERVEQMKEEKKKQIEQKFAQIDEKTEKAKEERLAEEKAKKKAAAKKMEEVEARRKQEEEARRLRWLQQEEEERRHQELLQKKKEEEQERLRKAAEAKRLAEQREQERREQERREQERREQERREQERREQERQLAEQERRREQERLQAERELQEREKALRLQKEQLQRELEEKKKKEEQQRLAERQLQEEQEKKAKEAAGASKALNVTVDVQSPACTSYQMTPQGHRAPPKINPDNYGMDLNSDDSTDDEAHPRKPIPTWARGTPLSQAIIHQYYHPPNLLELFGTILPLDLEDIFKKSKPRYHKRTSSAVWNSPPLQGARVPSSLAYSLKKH

Structure (SMILES): CC(C)C[C@@H](NC(=O)c1ccc2[nH]nc(-c3ccc(N4[C@H]5CC[C@H]4CC(O)C5)cc3)c2c1)c1ccccn1 (some centres not stated)
- IC50 [1]: 0.0027 µM
- IC50 [2]: 1.6 µM
- GI50 ([3]; Homo sapiens, HCT-116, 120 h): 0.005 µM
- GI50 ([4]; Homo sapiens, OVCAR-3, 120 h): 0.082 µM
- GI50 (MDA-MB-468; [9]): 0.026 µM
- half-life at 1 µM [5]: 0.417 h
- half-life at 1 µM [6]: > 1 h

Structure (SMILES): CC(C)C[C@H](NC(=O)c1ccc2[nH]nc(-c3ccc(N4[C@H]5CCC[C@H]4CC(O)C5)cc3)c2c1)c1ccccn1 (some centres not stated)
- IC50 [1]: 0.014 µM
- Ratio IC50 (Homo sapiens): > 100
- IC50 [2]: 0.98 µM
- GI50 ([3]; Homo sapiens, HCT-116, 120 h): 0.15 µM
- GI50 ([4]; Homo sapiens, OVCAR-3, 120 h): 0.73 µM
- GI50 (MDA-MB-468; [9]): 0.45 µM

Structure (SMILES): O=C(N[C@@H](c1ccccn1)C1CCCC1)c1ccc2[nH]nc(-c3ccc(N4[C@H]5COC[C@H]4CC(O)C5)cc3)c2c1 (some centres not stated)
- IC50 [1]: 0.0022 µM
- Ratio IC50 (Homo sapiens): > 100
- IC50 [2]: 0.74 µM
- GI50 ([3]; Homo sapiens, HCT-116, 120 h): 0.015 µM
- GI50 ([4]; Homo sapiens, OVCAR-3, 120 h): 0.16 µM
- GI50 (MDA-MB-468; [9]): 0.14 µM
- half-life at 1 µM [5]: 0.55 h
- half-life at 1 µM [6]: 1 h
- IC50 (Cytochrome P450 3A4): 0.33 µM

Structure (SMILES): CC(C)C[C@H](NC(=O)c1ccc2[nH]nc(-c3ccc(N4[C@H]5COC[C@H]4CC(O)C5)cc3)c2c1)c1ccccn1 (mixture of isomers)
- IC50 [2]: 0.23 µM

Structure (SMILES): CN1CCN(c2ccc(-c3n[nH]c4ccc(NC(=O)C(c5ccsc5)N5CCCC5)cc34)cc2S(C)(=O)=O)CC1 (racemic)
- IC50 [1]: 0.018 µM
- GI50 ([3]; Homo sapiens, HCT-116, 120 h): 0.28 µM
- GI50 (MDA-MB-468; [9]): 0.9 µM

Structure (SMILES): O=C(NC(c1ccccc1)C1CC1)c1ccc2[nH]nc(-c3cccc(N4CCOCC4)c3)c2c1 (racemic)
- IC50 [1]: 0.34 µM
- GI50 ([3]; Homo sapiens, HCT-116, 120 h): 5.6 µM
- GI50 (MDA-MB-468; [9]): 7.8 µM

Structure (SMILES): CN1CCC(Oc2ccc(-c3n[nH]c4ccc(C(=O)NC(c5ccccc5)C5CC5)cc34)cc2)CC1 (racemic)
- IC50 [2]: 0.057 µM

Structure (SMILES): CN1CCC(Oc2ccc(-c3n[nH]c4ccc(NC(=O)C(c5ccccn5)C5CCCC5)cc34)cc2)CC1 (racemic)
- IC50 [2]: 0.071 µM

Structure (SMILES): CN1CCC(Oc2ccc(-c3n[nH]c4ccc(C(=O)NC(c5ccccn5)C5CCCC5)cc34)cc2)CC1 (racemic)
- IC50 [2]: 0.18 µM

Structure (SMILES): O=CN1CCC(Oc2ccc(-c3n[nH]c4ccc(C(=O)NC(c5ccccc5)C5CC5)cc34)cc2)CC1 (racemic)
- IC50 [1]: 0.016 µM
- GI50 ([3]; Homo sapiens, HCT-116, 120 h): 0.13 µM
- GI50 (MDA-MB-468; [9]): 0.36 µM
- IC50 (Cytochrome P450 3A4): 1.5 µM

Structure (SMILES): O=CN1CCC(Oc2ccc(-c3n[nH]c4ccc(C(=O)NC(c5ccccn5)C5CC5)cc34)cc2)CC1 (racemic)
- IC50 [1]: 0.0094 µM
- IC50 [2]: 0.095 µM
- GI50 ([3]; Homo sapiens, HCT-116, 120 h): 0.035 µM
- GI50 (MDA-MB-468; [9]): 0.26 µM
- IC50 (Cytochrome P450 3A4): 1.5 µM

Structure (SMILES): CN1[C@@H]2CC[C@H]1C[C@@H](Oc1ccc(-c3n[nH]c4ccc(C(=O)NC(c5ccccc5)C5CC5)cc34)cc1)C2 (mixture of isomers)
- IC50 [1]: 0.0028 µM
- IC50 [2]: 0.093 µM
- GI50 ([3]; Homo sapiens, HCT-116, 120 h): 0.03 µM
- GI50 (MDA-MB-468; [9]): 0.13 µM
- IC50 (Cytochrome P450 3A4): 2.4 µM

Structure (SMILES): CN1[C@@H]2CC[C@H]1C[C@H](Oc1ccc(-c3n[nH]c4ccc(C(=O)NC(c5ccccc5)C5CC5)cc34)cc1)C2 (mixture of isomers)
- IC50 [1]: 0.0073 µM
- GI50 ([3]; Homo sapiens, HCT-116, 120 h): 0.033 µM
- GI50 (MDA-MB-468; [9]): 0.16 µM

Structure (SMILES): O=C(N[C@H](c1ccccn1)C1CC1)c1ccc2[nH]nc(-c3ccc(N4[C@H]5CC[C@H]4CC(O)C5)cc3)c2c1 (stereo in doubt; 74)
- IC50 [1]: 0.0012 µM
- IC50 [2]: 0.53 µM
- GI50 ([3]; Homo sapiens, HCT-116, 120 h): 0.018 µM
- GI50 [4]: 0.02 µM
- AUC(0-inf) [7]: 1.6 µg·h/mL
- GI50 (MDA-MB-468): 0.016 µM
- Cmax [8]: 1.6 µg/mL
- half-life at 1 µM [5]: > 1 h
- half-life at 1 µM [6]: > 1 h
- IC50 (Cytochrome P450 3A4): 2.1 µM

Structure (SMILES): O=C(N[C@H](c1ccccn1)C1CCCC1)c1ccc2[nH]nc(-c3ccc(N4[C@H]5CC[C@H]4CC(O)C5)cc3)c2c1 (stereo in doubt; 76)
- Ratio IC50 (Homo sapiens): > 100

Structure (SMILES): O=C(N[C@@H](c1ccccn1)C1CC1)c1ccc2[nH]nc(-c3ccc(N4[C@H]5CC[C@H]4CC(O)C5)cc3)c2c1 (stereo in doubt; 87)
- IC50 [1]: 0.0027 µM
- IC50 [2]: 1.7 µM
- GI50 [3]: 0.048 µM
- GI50 [4]: 0.31 µM
- GI50 (MDA-MB-468): 0.21 µM
- IC50 (Cytochrome P450 3A4): 1.4 µM

Structure (SMILES): O=C(N[C@H](c1ccccn1)C1CCCC1)c1ccc2[nH]nc(-c3ccc(N4[C@H]5CC[C@H]4CC(O)C5)cc3)c2c1 (stereo in doubt; 88)
- Ratio IC50 (Homo sapiens): > 100
